{"data": "Assay results from different studies", "target": "Cyclin-dependent kinase 9 (CDK9, Homo sapiens, UniProt P50750)"}
{"Structure (SMILES)": "CC(C)(C)c1cnc(CSc2cnc(NC(=O)C3CCN(C(=O)CCCCCCCCCCCN4Cc5cc6c(cc5C4)C(=O)N(C4CCC(=O)NC4=O)C6=O)CC3)s2)o1 (stereo not drawn)", "observed": "protein level", "action": "degrader", "technique": "western blot", "cells": "TC-71", "concentration": "25 nM", "measurement": "inhibition", "result": "78%"}
{"Structure (SMILES)": "Cc1cc(S(=O)(=O)N[C@H]2CC[C@H](CN3CCN(c4ccc(C5CCC(=O)NC5=O)cc4F)CC3)CC2)ccc1Nc1ncc(C(F)(F)F)c(N2CCC[C@](C)(O)C2)n1 (stereo partly drawn)", "observed": "binding", "technique": "competition with immobilised ligand", "concentration": "1 µM", "measurement": "remaining binding", "result": "78%"}
{"Structure (SMILES)": "C[C@H]1CC[C@H](n2c3cnccc3c3cnc(Nc4ccc5c(n4)CCN(C(=O)CO)C5)nc32)CC1", "observed": "cell-free assay", "concentration": "1 µM", "measurement": "remaining signal", "result": "60%"}
{"Structure (SMILES)": "C[C@]1(O)CCCN(c2nc(Nc3ccc(S(=O)(=O)N[C@H]4CC[C@H](CN5CCN(c6ccc(C7CCC(=O)NC7=O)cc6F)CC5)CC4)cc3F)ncc2C(F)(F)F)C1 (stereo partly drawn)", "observed": "binding", "technique": "competition with immobilised ligand", "concentration": "1 µM", "measurement": "remaining binding", "result": "95%"}
{"Structure (SMILES)": "CC(C)(C)c1cnc(CSc2cnc(NC(=O)C3CCN(CC(=O)NCCOCCOCCOCCNc4cccc5c4C(=O)N(C4CCC(=O)NC4=O)C5=O)CC3)s2)o1 (stereo not drawn)", "observed": "protein level", "action": "degrader", "technique": "western blot", "cells": "TC-71", "concentration": "25 nM", "measurement": "inhibition", "result": "36.8%"}
{"Structure (SMILES)": "CCCCC(=O)Nc1ccc(-c2ccc3ncn(CCC)c(=O)c3c2)cn1", "observed": "binding", "technique": "competition with immobilised ligand", "concentration": "0.5 µM", "measurement": "remaining binding", "result": "92%"}
{"Structure (SMILES)": "C=CC(=O)N1CCC([C@@H]2CCNc3c(C(N)=O)c(-c4ccc(Oc5ccccc5)cc4)nn32)CC1", "observed": "enzyme activity", "action": "inhibitor", "concentration": "1 µM", "measurement": "inhibition", "result": "0%"}
{"Structure (SMILES)": "CC(C)(C)c1cnc(CSc2cnc(NC(=O)C3CCN(C(=O)CCCCN4Cc5cc6c(cc5C4)C(=O)N(C4CCC(=O)NC4=O)C6=O)CC3)s2)o1 (stereo not drawn)", "observed": "protein level", "action": "degrader", "technique": "western blot", "cells": "TC-71", "concentration": "25 nM", "measurement": "inhibition", "result": "80.1%"}
{"Structure (SMILES)": "C1=C/COCc2cc(ccc2OCCN2CCCC2)Nc2nccc(n2)-c2cccc(c2)COC/1", "observed": "binding", "concentration": "0.1 µM", "measurement": "remaining binding", "result": "64%"}
{"Structure (SMILES)": "COc1ccc2[nH]c3c4[nH]c5ccc(OC)cc5c4c4c(c3c2c1)C(=O)NC4=O", "observed": "binding", "concentration": "1 µM", "measurement": "remaining binding", "result": "58%"}
{"Structure (SMILES)": "CC(C)(C)c1cnc(CSc2cnc(NC(=O)C3CCN(C(=O)CCOCCN4Cc5cc6c(cc5C4)C(=O)N(C4CCC(=O)NC4=O)C6=O)CC3)s2)o1 (stereo not drawn)", "observed": "protein level", "action": "degrader", "technique": "western blot", "cells": "TC-71", "concentration": "25 nM", "measurement": "inhibition", "result": "87.5%"}
{"Structure (SMILES)": "C=CC(=O)N1CCC[C@@H](n2nc(-c3ccc(Oc4ccccc4)cc3)c3c(N)ncnc32)C1", "observed": "enzyme activity", "action": "inhibitor", "concentration": "1 µM", "measurement": "inhibition", "result": "2%"}
